The subject of one assay is Canis familiaris. The experiment in a line: Ex vivo TXA2 ([…]) antagonist activity was determined for U-46,619 induced aggregation (dose ratio) after 2 hr of oral dosing (1 mg/kg) in the dog. It counts as functional, Canis lupus familiaris. A digest of the protocol:
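Dogs (n = 4) dosed orally, blood sampled at 2, 5, 8 and 24 h. Platelet-rich plasma aggregated with U46619 plus a predetermined threshold ADP concentration (about 0.4–1.2 × 10^-6 M), compared before vs after dosing to give a U46619 dose ratio. ">" marks the maximum achievable ratio at top U46619 (1 × 10^-4 M).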

Assay [1] relates to Rattus norvegicus. Nature of the assay: Ex vivo […] (TXA2 synthase) inhibitory activity after 1 hr of oral dosing (5 mg/kg) in the rat. It counts as functional. A digest of the protocol:
(§1)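 Rats (n = 6) gavaged, anesthetized, aortic blood taken at 1, 3 or 5 h after dosing. A blood aliquot was challenged with collagen and TXB2 measured by radioimmunoassay; expressed as % inhibition of TXA2 synthase (±SEM).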

In assay [2] the test system is Rattus norvegicus. Nature of the assay: Ex vivo […] (TXA2 synthase) inhibitory activity after 3 hr of oral dosing (1 mg/kg) in the rat. It counts as functional. In outline:
as §1

Assay [3] has as its system Rattus norvegicus. The experiment in a line: Ex vivo […] (TXA2 synthase) inhibitory activity after 3 hr of oral dosing (5 mg/kg) in the rat. It counts as functional. In outline: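 Conscious rats (n = 6) were gavaged with compound, then anesthetized, and blood was drawn from the abdominal aorta at 1, 3 and 5 h after dosing. A blood aliquot was stimulated with collagen and the TXB2 formed was measured by radioimmunoassay. Results are expressed as % inhibition of TXA2 synthase activity (±SEM).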

For assay [4], the system named is Rattus norvegicus. The experiment in a line: Ex vivo […] (TXA2 synthase) inhibitory activity after 1 hr of oral dosing (3 mg/kg) in the rat. It counts as functional. In outline:
as §1

The subject of assay [5] is Rattus norvegicus. The experiment in a line: Ex vivo TXA2 ([…]) antagonist activity was determined for U-46,619 induced aggregation (dose ratio) after 1 hr of oral dosing (5 mg/kg) in the rat. It counts as functional. A digest of the protocol: (§2)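 Conscious rats (n = 6) dosed by oral gavage, then anesthetized and bled from the abdominal aorta at 1, 3 or 5 h. Platelet-rich plasma aggregated with U46619 before and after dosing to give a U46619 dose ratio. ">" values mark the maximum dose ratio achievable at the top U46619 concentration (1 × 10^-4 M).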

The test system of assay [6] is Rattus norvegicus. Nature of the assay: Ex vivo TXA2 ([…]) antagonist activity was determined for U-46,619 induced aggregation (dose ratio) after 5 hr of oral dosing (1 mg/kg) in the rat. It counts as functional. In outline: as §2
The subject of assay [7] is Rattus norvegicus. The experiment in a line: Ex vivo TXA2 ([…]) antagonist activity was determined for U-46,619 induced aggregation (dose ratio) after 5 hr of oral dosing (3 mg/kg) in the rat. It counts as functional. In outline: as §2
The subject of assay [8] is Rattus norvegicus. The experiment in a line: Ex vivo TXA2 ([…]) antagonist activity was determined for U-46,619 induced aggregation (dose ratio) after 3 hr of oral dosing (3 mg/kg) in the rat. It counts as functional. A digest of the protocol: as §2
In the next assay the target is T1, Prostacyclin synthase (Homo sapiens, UniProt Q16647).
T1 sequence (Q16647 whole entry): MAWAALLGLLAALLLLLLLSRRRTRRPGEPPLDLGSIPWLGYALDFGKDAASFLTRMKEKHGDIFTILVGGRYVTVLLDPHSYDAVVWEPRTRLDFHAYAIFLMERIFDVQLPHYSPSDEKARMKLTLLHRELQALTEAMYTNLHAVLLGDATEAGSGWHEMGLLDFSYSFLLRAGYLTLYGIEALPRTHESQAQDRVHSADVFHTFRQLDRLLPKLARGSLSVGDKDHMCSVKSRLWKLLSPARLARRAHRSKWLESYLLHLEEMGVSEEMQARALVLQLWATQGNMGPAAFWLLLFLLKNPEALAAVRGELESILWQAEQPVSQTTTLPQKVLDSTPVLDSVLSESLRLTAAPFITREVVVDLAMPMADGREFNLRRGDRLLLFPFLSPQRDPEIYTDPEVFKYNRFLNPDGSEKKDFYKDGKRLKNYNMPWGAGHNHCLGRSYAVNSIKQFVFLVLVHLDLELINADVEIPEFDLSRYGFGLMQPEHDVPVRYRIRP
Nature of the assay: In vitro inhibition of Prostaglandin I2 synthase in cultured human endothelial cells.

Where only a bound is given, the exact number is not on record here.

As to `Cc1ccc(OC(C)(C)C2OCC(C/C=C\CCC(=O)O)C(c3cccnc3)O2)c([N+](=O)[O-])c1` (stereo in doubt; 7x), the Antagonist activity in the assay with Canis familiaris is given as more than 506; in the assay with Rattus norvegicus [5], more than 60; in the assay with Rattus norvegicus [6], more than 9; in the assay on Rattus norvegicus [7], more than 21; with Rattus norvegicus [8], more than 23. Besides, the Inhibition with Rattus norvegicus [1] came to 92.9%; in the assay on Rattus norvegicus [2], 38.8%; with Rattus norvegicus [3], 89.2%; with Rattus norvegicus [4], 90.8%. Besides, the IC50 at Prostacyclin synthase stood at 28 µM.

As a reminder, the Inhibition is the share of the control response that was lost under treatment. Low values mean a weak effect, high ones a strong effect. What is called IC50 is the concentration at which inhibition is half-maximal. Higher therefore signals weaker potency in that assay.

Source of the values: ChEMBL document CHEMBL1128245, “Dual-acting thromboxane receptor antagonist/synthase inhibitors: synthesis and biological properties of [2-substituted-4-(3-pyridyl)-1,3-dioxan-5-yl] alkenoic acids” (J Med Chem, 1995).
